Paper PMC3889630 (European Journal of Clinical Pharmacology, 2013)
Entries after “also recorded” stand apart in the source; their conditions may differ. Like-named read-outs stand apart in the source and are kept apart here.

How the values were obtained:
[1] = cited from earlier work
[2] = co-administration with darunavir/ritonavir, Phase 1 study; cited from earlier work
[3] = Safety and tolerability after single 50 mg DTG dose; type: in vivo, human; settings: both groups
In short: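 Open-label single-dose study in HIV-seronegative adults aged 18–70 y: 8 with severe renal impairment (24-h urine CLcr <30 mL/min) and 8 healthy (CLcr >90 mL/min), matched for gender, age (±5 y) and BMI (±25 %). Each took one 50 mg tablet in the morning, fasted, and stayed housed until the last PK sample. Clinical and laboratory safety checks throughout, plus follow-up 7–10 days post-dose.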

[4] = treatment-naïve subjects, SPRING-1; cited from earlier work
[5] = type: in vitro ADME, human
[6] = cited from earlier work; remark: listed apart in the source
[7] = type: in vivo, human
In short: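 Severe renal impairment group (CLcr <30 mL/min) and matched healthy group (>90 mL/min), n=8 each, took one fasted morning 50 mg tablet. Total DTG and DTG-glucuronide measured by validated LC-MS/MS after acetonitrile extraction. Non-compartmental parameters log-transformed and compared by ANCOVA (gender fixed; age, BMI covariates) as geometric LS mean ratio impaired/healthy with 90 % CI.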

[8] = system: HIV; settings: stated in discussion, no reference given; cited from earlier work

Compound | share of DTG among drug-related components circulating in plasma [1] | renal elimination of unchanged drug ([1]; human) | reduction of DTG trough concentration by DRV/r [2] | deaths or serious adverse events [3] | intensity of adverse events [3] | tolerability [3] | reduction in DTG exposure between the 50 mg and 10 mg once-daily doses [4] | GLS mean unbound plasma DTG concentration lower in renal impaired subjects ([5]; 3-hour time point) | GLS mean unbound plasma DTG concentration lower in renal impaired subjects ([5]; 24-hour time point) | effect of renal impairment on DTG fraction unbound in plasma ([5]; severe renal impairment vs healthy) | bound to plasma proteins [6] | mean elimination half-life shorter in renal impairment compared to controls ([7]; 50 mg single oral dose) | correlation between creatinine clearance and DTG PK parameters ([7]; Pearson, p > 0.1) | Cmax ([7]; human, plasma, oral, 50 mg, Cmax, range of values, DTG, healthy subjects) | antiviral activity [8] | t1/2 ratio of DTG-Gluc to DTG ([7]; both groups of subjects) | glucuronide exposure relative to parent DTG based on molar ratios ([7]; renally-impaired population)
C[C@@H]1CCO[C@H]2Cn3cc(C(=O)NCc4ccc(F)cc4F)c(=O)c(O)c3C(=O)N12 [DTG, Dolutegravir] | > 97% | < 1 % of the dose | 38% | No deaths or serious adverse events | mild (Grade 1) | well tolerated | 75% | 14% | 49% | did not affect; also recorded: similar | greater than 99% | 18% | No significant correlation | 820 to 3200 ng/mL | – | – | –
C[C@@H]1CCO[C@H]2Cn3cc(C(=O)NCc4ccc(F)cc4F)c(=O)c(O[C@@H]4O[C@H](C(=O)O)[C@@H](O)[C@H](O)[C@H]4O)c3C(=O)N12 [DTG-Gluc, DTG-glucuronide] | – | – | – | – | – | – | – | – | – | – | – | – | – | – | no antiviral activity | ~1 | < 10%
